Assay results published in ChEMBL document CHEMBL1828502, “Quinolinyl and quinolinyl N-oxide chalcones: synthesis, antifungal and cytotoxic activities” (Eur J Med Chem, 2011).
≈ marks a conversion by molar mass, not a printed value.

Columns and labels:
Jurkat = experiment: Anticancer activity against human Jurkat cells after 48 hrs by MTT assay; assay type: functional, cell-based
In short: (§1)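 HL60 and Jurkat leukemia lines plated at 50,000 and 100,000 cells/well respectively and pre-incubated 24 h at 37 °C, 5% CO2. Compounds dissolved in DMSO and tested over a concentration range of […] for 48 h. Viability read by MTT reduction (4 h), formazan dissolved in acidic isopropanol, OD 590 nm. Values normalized to 0.05% DMSO control; IC50 taken graphically from dose-effect curves. Triplicate, three separate days.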

TK-10 = experiment: Anticancer activity against human TK10 cells after 48 hrs by sulforhodamine B assay; assay type: functional, cell-based
In short: (§2)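 Solid tumour lines from NCI (NCI colorimetric protocol), seeded and pre-incubated 24 h at 37 °C, 5% CO2, then exposed to compounds for 48 h. Proteins fixed with trichloroacetic acid, stained with sulforhodamine B, dye dissolved in 10 mM Tris, absorbance at 515 nm compared against initial-density control wells. IC50 from dose-response curves built with 1:2 serial dilutions; duplicate, repeated at least three times.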

Candida tropicalis [1] = experiment: Antifungal activity against Candida tropicalis after 2 days by broth microdilution method in presence of 1 M osmotic stabilizer sorbitol; assay type: functional; conditions: 48 h
[2] = test system: Paracoccidioides brasiliensis; experiment: Antifungal activity against Paracoccidioides brasiliensis Pb18 after 10 days by broth microdilution method in presence of 1 M osmotic stabilizer sorbitol; assay type: functional; conditions: 240 h
Candida tropicalis [3] = experiment: Antifungal activity against Candida tropicalis by two fold serial dilution method; assay type: functional
In short: (§3)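 Broth microdilution MIC following CLSI M27-A2 with twofold serial dilutions; strains ATCC 18804 (C. albicans), ATCC 22019 (C. parapsilosis), ATCC 750 (C. tropicalis), ATCC 32608 (C. gattii), kept on Sabouraud dextrose agar at 4 °C. Amphotericin B and trimethoprim/sulfamethoxazole served as positive controls.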

MCF7 = experiment: Anticancer activity against human MCF7 cells after 48 hrs by sulforhodamine B assay; assay type: functional, cell-based; in short: as §2
HL-60 = experiment: Anticancer activity against human HL60 cells after 48 hrs by MTT assay; assay type: functional, cell-based; in short: as §1
UACC-62 = experiment: Anticancer activity against human UACC62 cells after 48 hrs by sulforhodamine B assay; assay type: functional, cell-based; in short: as §2
[4] = test system: Paracoccidioides brasiliensis; experiment: Antifungal activity against Paracoccidioides brasiliensis Pb18 by serial dilution method; assay type: functional
Candida parapsilosis = experiment: Antifungal activity against Candida parapsilosis by two fold serial dilution method; assay type: functional; conditions: Lodderomyces parapsilosis; in short: as §3
[5] = test system: Cryptococcus gattii species complex; experiment: Antifungal activity against Cryptococcus gattii by two fold serial dilution method; assay type: functional, Cryptococcus bacillisporus; in short: as §3
[6] = test system: Cryptococcus gattii species complex; experiment: Antifungal activity against Cryptococcus gattii by two fold serial dilution method after 3 days by broth microdilution method in presence of 1 M osmotic stabilizer sorbitol; assay type: functional, Cryptococcus bacillisporus; conditions: 72 h
Candida albicans = experiment: Antifungal activity against Candida albicans by two fold serial dilution method; assay type: functional; in short: as §3
[7] = Homo sapiens, Jurkat, 48 h, read-out: IC50
[8] = Homo sapiens, HL-60, 48 h, read-out: IC50
[9] = Homo sapiens, TK-10, 48 h, read-out: IC50
[10] = Homo sapiens, MCF7, 48 h, read-out: IC50
[11] = Homo sapiens, UACC-62, 48 h, read-out: IC50

## C[n+]1cccc2cc(/C=C/C(=O)c3ccc(Cl)cc3)ccc21.[I-]
Jurkat; [7]
  IC50: 4.9 µg/mL
TK-10; tk-10
  IC50: Not Active
Candida tropicalis [1]
  MIC: 31.2 µg/mL
[2]
  MIC: > 31.2 µg/mL
Candida tropicalis [3]
  MIC: 31.2 µg/mL
MCF7; mcf7
  IC50: Not Active
HL-60; [8]
  IC50: 9.9 µg/mL
UACC-62; uacc-62
  IC50: Not Active
[4]
  MIC: 125 µg/mL
Candida parapsilosis
  MIC: > 500 µg/mL
[5]
  MIC: 15.6 µg/mL
[6]
  MIC: 15.6 µg/mL
Candida albicans
  MIC: 500 µg/mL

## O=C(/C=C/c1ccc2c(ccc[n+]2[O-])c1)c1ccc(F)cc1
Jurkat; [7]
  IC50: 71.9 µg/mL (≈ 245 µM)
TK-10; [9]
  IC50: 0.19 µg/mL (≈ 0.648 µM)
Candida tropicalis [1]
  MIC: > 31.2 µg/mL
[2]
  MIC: 1.9 µg/mL
Candida tropicalis [3]
  MIC: > 500 µg/mL
MCF7; [10]
  IC50: 4.3 µg/mL (≈ 14.7 µM)
HL-60; hl-60
  IC50: Not Active
UACC-62; [11]
  IC50: 2.75 µg/mL (≈ 9.38 µM)
[4]
  MIC: 1.9 µg/mL (≈ 6.48 µM)
Candida parapsilosis
  MIC: > 500 µg/mL
[5]
  MIC: 62.5 µg/mL (≈ 213 µM)
[6]
  MIC: > 31.2 µg/mL
Candida albicans
  MIC: > 500 µg/mL

## COc1cc([C@@H]2c3cc4c(cc3[C@@H](O[C@@H]3O[C@@H]5CO[C@@H](C)O[C@H]5[C@H](O)[C@H]3O)[C@H]3COC(=O)[C@H]23)OCO4)cc(OC)c1O [ETOPOSIDE]
Jurkat; [7]
  IC50: 2.8 µg/mL (≈ 4.76 µM)
TK-10; [9]
  IC50: 20.4 µg/mL (≈ 34.7 µM)
MCF7; [10]
  IC50: 0.03 µg/mL (≈ 0.051 µM)
HL-60; [8]
  IC50: 0.47 µg/mL (≈ 0.799 µM)
UACC-62; [11]
  IC50: 1.4 µg/mL (≈ 2.38 µM)

## C[n+]1cccc2cc(/C=C/C(=O)c3ccc([N+](=O)[O-])cc3)ccc21.[I-]
Jurkat; jurkat
  IC50: Not Active
TK-10; tk-10
  IC50: Not Active
Candida tropicalis [1]
  MIC: > 31.2 µg/mL
[2]
  MIC: > 31.2 µg/mL
Candida tropicalis [3]
  MIC: 250 µg/mL
MCF7; mcf7
  IC50: Not Active
HL-60; hl-60
  IC50: Not Active
UACC-62; uacc-62
  IC50: Not Active
[4]
  MIC: 250 µg/mL
Candida parapsilosis
  MIC: > 500 µg/mL
[5]
  MIC: 31.2 µg/mL
[6]
  MIC: 62.5 µg/mL
Candida albicans
  MIC: > 500 µg/mL

## C[C@@H]1[C@H](O)[C@@H](C)/C=C/C=C/C=C/C=C/C=C/C=C/C=C/[C@H](O[C@@H]2O[C@H](C)[C@@H](O)[C@H](N)[C@@H]2O)C[C@@H]2O[C@](O)(C[C@@H](O)C[C@@H](O)[C@H](O)CC[C@@H](O)C[C@@H](O)CC(=O)O[C@H]1C)C[C@H](O)[C@H]2C(=O)O [AMPHOTERICIN B]
Candida tropicalis [3]
  MIC: 0.25 µg/mL (≈ 0.271 µM)
[4]
  MIC: 0.006 µg/mL (≈ 0.00649 µM)
Candida parapsilosis
  MIC: 0.5 µg/mL (≈ 0.541 µM)
[5]
  MIC: 1.2 µg/mL (≈ 1.3 µM)
Candida albicans
  MIC: 1 µg/mL (≈ 1.08 µM)

## O=C(/C=C/c1ccc2ncccc2c1)c1ccc(F)cc1
Jurkat; [7]
  IC50: 26.5 µg/mL (≈ 95.6 µM)
TK-10; [9]
  IC50: 1 µg/mL (≈ 3.61 µM)
Candida tropicalis [1]
  MIC: > 31.2 µg/mL
[2]
  MIC: 7.8 µg/mL
Candida tropicalis [3]
  MIC: > 500 µg/mL
MCF7; [10]
  IC50: 6.3 µg/mL (≈ 22.7 µM)
HL-60; [8]
  IC50: 20.8 µg/mL (≈ 75 µM)
UACC-62; [11]
  IC50: 5.6 µg/mL (≈ 20.2 µM)
[4]
  MIC: 7.8 µg/mL (≈ 28.1 µM)
Candida parapsilosis
  MIC: > 500 µg/mL
[5]
  MIC: 500 µg/mL (≈ 1800 µM)
[6]
  MIC: > 31.2 µg/mL
Candida albicans
  MIC: > 500 µg/mL

## O=C(/C=C/c1ccc2c(ccc[n+]2[O-])c1)c1ccc(Br)cc1
Jurkat; [7]
  IC50: 65.5 µg/mL (≈ 185 µM)
TK-10; [9]
  IC50: 1.1 µg/mL (≈ 3.11 µM)
Candida tropicalis [3]
  MIC: > 500 µg/mL
MCF7; [10]
  IC50: 6.6 µg/mL (≈ 18.6 µM)
HL-60; [8]
  IC50: 2.6 µg/mL (≈ 7.34 µM)
UACC-62; [11]
  IC50: 4.7 µg/mL (≈ 13.3 µM)
[4]
  MIC: 62.5 µg/mL (≈ 176 µM)
Candida parapsilosis
  MIC: > 500 µg/mL
[5]
  MIC: 62.5 µg/mL (≈ 176 µM)
Candida albicans
  MIC: > 500 µg/mL

## COc1ccc(C(=O)/C=C/c2ccc3c(ccc[n+]3C)c2)cc1.[I-]
Jurkat; [7]
  IC50: 11.9 µg/mL
TK-10; tk-10
  IC50: Not Active
Candida tropicalis [1]
  MIC: > 31.2 µg/mL
[2]
  MIC: > 31.2 µg/mL
Candida tropicalis [3]
  MIC: 62.5 µg/mL
MCF7; mcf7
  IC50: Not Active
HL-60; [8]
  IC50: 25.2 µg/mL
UACC-62; uacc-62
  IC50: Not Active
[4]
  MIC: 125 µg/mL
Candida parapsilosis
  MIC: 125 µg/mL
[5]
  MIC: 31.2 µg/mL
[6]
  MIC: 62.5 µg/mL
Candida albicans
  MIC: 62.5 µg/mL

## COc1ccc(C(=O)/C=C/c2ccc3c(ccc[n+]3[O-])c2)cc1
Jurkat; [7]
  IC50: 36.3 µg/mL (≈ 119 µM)
TK-10; [9]
  IC50: 5.25 µg/mL (≈ 17.2 µM)
Candida tropicalis [1]
  MIC: > 31.2 µg/mL
[2]
  MIC: 15.6 µg/mL
Candida tropicalis [3]
  MIC: > 500 µg/mL
MCF7; [10]
  IC50: 1.15 µg/mL (≈ 3.77 µM)
HL-60; [8]
  IC50: 14.8 µg/mL (≈ 48.5 µM)
UACC-62; [11]
  IC50: 4.3 µg/mL (≈ 14.1 µM)
[4]
  MIC: 15.6 µg/mL (≈ 51.1 µM)
Candida parapsilosis
  MIC: > 500 µg/mL
[5]
  MIC: > 500 µg/mL
[6]
  MIC: > 31.2 µg/mL
Candida albicans
  MIC: > 500 µg/mL

## C[n+]1cccc2cc(/C=C/C(=O)c3ccccc3)ccc21.[I-]
Jurkat; jurkat
  IC50: Not Active
TK-10; tk-10
  IC50: Not Active
Candida tropicalis [3]
  MIC: 125 µg/mL
MCF7; mcf7
  IC50: Not Active
HL-60; hl-60
  IC50: Not Active
UACC-62; uacc-62
  IC50: Not Active
[4]
  MIC: 500 µg/mL
Candida parapsilosis
  MIC: > 500 µg/mL
[5]
  MIC: 31.2 µg/mL
Candida albicans
  MIC: > 500 µg/mL

## O=C(/C=C/c1ccc2ncccc2c1)c1ccccc1
Jurkat; jurkat
  IC50: Not Active
TK-10; [9]
  IC50: 7 µg/mL (≈ 27 µM)
Candida tropicalis [3]
  MIC: > 500 µg/mL
MCF7; [10]
  IC50: 1.1 µg/mL (≈ 4.24 µM)
HL-60; hl-60
  IC50: Not Active
UACC-62; [11]
  IC50: 3.83 µg/mL (≈ 14.8 µM)
Candida parapsilosis
  MIC: > 500 µg/mL
[5]
  MIC: 125 µg/mL (≈ 482 µM)
Candida albicans
  MIC: > 500 µg/mL
